Laboratory results: ChEMBL document CHEMBL1156771, “Synthesis and antimalarial evaluation of 1, 3, 5-trisubstituted pyrazolines” (Eur J Med Chem, 2010)
Calls of active or inactive are those of the source. The rule behind the calls is not given here.

Tests used:
Plasmodium falciparum [1] = assay: Antiplasmodial activity against chloroquine-sensitive Plasmodium falciparum MRC-02 infected in human erythrocyte assessed as inhibition of schizont maturation after 24 hrs; format: functional, organism-based; settings: MRC-02, 24 h
Outline: (§1)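 Sorbitol-synchronised ring-stage culture in human B+ erythrocytes, in RPMI-1640 with 25 mM HEPES, 10% AB+ serum and 0.2% bicarbonate under 5% CO2. Parasitaemia was set at 1–1.5%. Cultures were exposed to two-fold serial dilutions for 24 h at 37 °C (ethanol ≤0.5% final), duplicate wells per dose. Schizonts per 100 asexual parasites were counted on Giemsa smears. Inhibition = (1−Nt/Nc)×100.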

[2] = Cytotoxicity against human HeLa cells after 72 hrs by neutral red uptake assay; format: cell-based
Outline: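 HeLa cells grown in EMEM with 10% FBS were seeded at 2×10^3 per well and left overnight at 37 °C, 5% CO2. They were exposed to two-fold serial dilutions from DMSO stocks (DMSO ≤0.1%) in duplicate for 72 h. Cells were fixed in glutaraldehyde, stained with 0.2% neutral red and lysed in acid ethanol, then read at 550 nm against DMSO controls. The value reported is MNTD, the highest concentration giving 100% survival.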

[3] = Selectivity ratio of CC50 for human HeLa cells to IC50 for Plasmodium falciparum MRC-02; format: ADME, cell-based; settings: read-out: Ratio CC50/IC50
Outline: (§2)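 The IC50 came from sorbitol-synchronized ring-stage cultures at 1–1.5% parasitemia in human B+ erythrocytes in RPMI-1640/HEPES with 10% AB+ serum, given two-fold dilutions (ethanol ≤0.5% final). Cultures ran 24 h at 37 °C in duplicate, and schizonts per 100 asexual parasites were counted on Giemsa smears.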

Plasmodium falciparum [4] = assay: Antiplasmodial activity against chloroquine-resistant Plasmodium falciparum RKL09 infected in human erythrocyte assessed as inhibition of schizont maturation after 24 hrs; format: functional, organism-based; settings: RKL09, 24 h; outline: as §1
[5] = Selectivity ratio, CC50 for human HeLa cells to IC50 for Plasmodium falciparum RKL09; format: ADME, cell-based; settings: read-out: Ratio CC50/IC50; outline: as §2
Plasmodium berghei [6] = assay: Antimalarial activity against Plasmodium berghei ANKA infected in Swiss albino mice (Mus musculus) assessed as suppression of parasitemia at 50 mg/kg/day, perorally for 4 days; format: functional; settings: route oral
Outline: (§3)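 Peters' 4-day suppressive test in male Swiss albino mice (18–20 g), five per group. Mice were infected intraperitoneally with about 30% P. berghei-infected donor erythrocytes, then dosed orally 4 h later and on days 0–3. Controls received the suspending solvent. Giemsa-stained tail smears were read on days 4 and 7; % suppression was calculated against controls. Survival was followed for 28 days for MST.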

Plasmodium berghei [7] = assay: Antimalarial activity against Plasmodium berghei ANKA infected in Swiss albino mice (Mus musculus) assessed as mean survival time at 50 mg/kg/day, perorally for 4 days measured after 28 days; format: functional; settings: route oral
Outline: (§4)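 Peters 4-day suppressive test in male Swiss albino mice (18–20 g), groups of five. Mice inoculated intraperitoneally with P. berghei ANKA-infected erythrocytes from a donor mouse. Oral dosing began 4 h later and was given once daily on days 0–3. Vehicle controls received the suspending solvent. Mean survival time was taken from deaths over a 28-day observation period.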

Plasmodium berghei [8] = assay: Antimalarial activity against Plasmodium berghei ANKA infected in Swiss albino mice (Mus musculus) assessed as suppression of parasitemia at 25 mg/kg/day, perorally for 4 days; format: functional; settings: route oral; outline: as §3
Plasmodium berghei [9] = assay: Antimalarial activity against Plasmodium berghei ANKA infected in Swiss albino mice (Mus musculus) assessed as mean survival time at 25 mg/kg/day, perorally for 4 days measured after 28 days; format: functional; settings: route oral; outline: as §4
[10] = Inhibition of beta-hematin formation by BHIA assay; format: functional
Outline: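 Compounds (6 to 0.3 mM) were incubated with hematin in the presence of glacial acetic acid at 37 °C for 24 h. Water or ethanol served as controls. The pellet was washed with DMSO to remove unconverted hematin, and the remaining β-hematin was dissolved in 0.1 N NaOH. Absorbance was read at 405 nm to derive BHIA50.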

Plasmodium berghei [11] = assay: Antimalarial activity against Plasmodium berghei ANKA infected in Swiss albino mice (Mus musculus) assessed as suppression of parasitemia at 8 mg/kg/day, perorally for 4 days; format: functional; settings: route oral; outline: as §3
Plasmodium berghei [12] = assay: Antimalarial activity against Plasmodium berghei ANKA infected in Swiss albino mice (Mus musculus) assessed as mean survival time at 8 mg/kg/day, perorally for 4 days measured after 28 days; format: functional, organism-based; outline: as §3

Row | Structure (SMILES) | IC50 (Plasmodium falciparum [1]) [µM] | MNTC at 72 h [2] [nM] | selectivity ratio [3] | IC50 (Plasmodium falciparum [4]) [µM] | selectivity ratio [5] | Activity (Plasmodium berghei [6]) [%] | Activity (Plasmodium berghei [7]) [days] | Activity (Plasmodium berghei [8]) [%] | Activity (Plasmodium berghei [9]) [days] | IC50 [10] [µM] | Activity (Plasmodium berghei [11]) [%] | Activity (Plasmodium berghei [12])
1 | O=C(c1cccnc1)N1N=C(c2ccc(O)cc2)CC1c1ccc(Cl)cc1Cl (centres undefined) | 0.0375 | 1250 | 33.3 | 0.068 | 18.4 | 68.93 | 13.2 | 60.55 | 11.6 | 1530 | – | –
2 | O=C(c1cccnc1)N1N=C(c2ccc(O)cc2)CC1c1ccccc1Br (centres undefined) | 0.0272 | 3810 | 140 | 0.064 | 59.6 | 47.52 | 10.3 | 34.98 | 9 | 1820 | – | –
3 | O=C(c1cccnc1)N1N=C(c2ccc(O)cc2)CC1c1cccc([N+](=O)[O-])c1 (centres undefined) | 0.106 | 3750 | 35.2 | 0.423 | 8.85 | – | – | – | – | 2070 | – | –
4 | COc1cc(C2CC(c3ccc(O)cc3)=NN2C(=O)c2cccnc2)cc(OC)c1OC (centres undefined) | 0.0265 | 828 | 31.2 | 0.0425 | 19.5 | 43.7 | 11 | 32.78 | 9 | 1700 | – | –
5 | O=C(c1cccnc1)N1N=C(c2ccc(O)cc2)CC1c1ccccc1 (centres undefined) | 0.0304 | 1880 | 61.7 | 0.131 | 14.4 | – | – | – | – | 1580 | – | –
6 | CCOc1ccc(C2CC(c3ccc(O)cc3)=NN2C(=O)c2cccnc2)cc1OC (centres undefined) | – | 3560 | 47.5 | – | 16.6 | – | – | – | – | 2390 | – | –
7 | CCN(CC)CCCC(C)Nc1ccnc2cc(Cl)ccc12.O=P(O)(O)O.O=P(O)(O)O (centres undefined) [CHLOROQUINE PHOSPHATE] | – | 66200 | – | – | – | – | – | – | – | 1890 | 100 | Active
8 | COc1ccc(Br)cc1C1CC(c2ccc(O)cc2)=NN1C(=O)c1cccnc1 (centres undefined) | 0.0495 | 2660 | 53.7 | 0.242 | 11 | – | – | – | – | 1890 | – | –
9 | Cc1ccc(C2CC(c3ccc(O)cc3)=NN2C(=O)c2cccnc2)cc1 (centres undefined) | 0.0555 | 2190 | 39.4 | 0.0887 | 24.6 | – | – | – | – | 1570 | – | –
10 | O=C(c1cccnc1)N1N=C(c2ccc(O)cc2)CC1c1cccc(Br)c1 (centres undefined) | 0.026 | 3060 | 118 | 0.0786 | 39 | – | – | – | – | 2060 | – | –
11 | Cc1ccccc1C1CC(c2ccc(O)cc2)=NN1C(=O)c1cccnc1 (centres undefined) | 0.0625 | 1810 | 29 | 0.102 | 17.8 | – | – | – | – | 2430 | – | –
